Results reported in ChEMBL document CHEMBL1156631 (J Med Chem, 2008).
pEC50: −log10 of the molar value.

Key:
[1] = target: T1, Cannabinoid receptor 2 (Homo sapiens, UniProt P34972); test: Agonist activity at human recombinant CB2 receptor expressed in Sf9 cells by GTP-europium binding assay
Outline: (§1)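 Membranes were from Sf9 insect cells cotransfected with CB1 or CB2 plus Gαi3 (Bmax 1.7 pmol/mL). Compound (0.01 nM–10 µM, 1% DMSO final) was added to buffer with Hepes, BSA, 10 mM MgCl2, 150 mM NaCl, 5 µM GDP, 10 nM GTP-europium, saponin and membranes (CB1 4.5 µg/well, CB2 14 µg/well). 100% efficacy was set by 3 µM reference agonist.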

[2] = target: T1, Cannabinoid receptor 2; test: Agonist activity at human recombinant CB2 receptor expressed in Sf9 cells by GTP-europium binding assay relative to CP-55940
Outline: as §1, with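 “µg/well). Incubation was 45 min at room temperature, then filtration and washing, with fluorescence read at 615 nm.” for “µg/well).”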

[3] = target: T2, Cannabinoid receptor 1 (Homo sapiens, UniProt P21554); test: Agonist activity at human CB1 receptor expressed in Sf9 cells by GTP-europium binding assay; outline: as §1
[4] = target: T3, Cannabinoid receptor 2 (Rattus norvegicus, UniProt Q9QZN9); test: Agonist activity at rat recombinant CB2 receptor expressed in CHO-K1 cells assessed as inhibition of forskolin-stimulated intracellular cAMP level; type: functional, cell-based
T3 sequence (Q9QZN9 whole entry): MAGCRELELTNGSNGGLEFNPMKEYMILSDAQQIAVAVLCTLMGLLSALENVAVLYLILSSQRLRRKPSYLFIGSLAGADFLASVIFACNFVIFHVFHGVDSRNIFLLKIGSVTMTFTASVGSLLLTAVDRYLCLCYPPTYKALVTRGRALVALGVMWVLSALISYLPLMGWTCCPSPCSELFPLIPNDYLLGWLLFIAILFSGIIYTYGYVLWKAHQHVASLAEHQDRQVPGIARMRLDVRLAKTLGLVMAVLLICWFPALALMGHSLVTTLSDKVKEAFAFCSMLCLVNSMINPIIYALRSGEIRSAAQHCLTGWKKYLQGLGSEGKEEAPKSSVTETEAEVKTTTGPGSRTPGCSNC
Outline: (§2)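 CHO-K1 cells stably expressing human or rat CB1 or CB2 were used. Compounds were diluted from DMSO into HBSS/HEPES/BSA buffer containing 60 µM forskolin, then combined with 5000 cells/well plus Alexa647 anti-cAMP antibody, 1 h at room temperature. A biotinylated-cAMP detection mix was added for another 1 h. Emission at 665 nm gave concentration-response curves and EC50; Emax is expressed as a percentage of the reference agonist maximum.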

[5] = target: Cannabinoid receptor 1 (Rattus norvegicus, UniProt P20272); test: Agonist activity at rat recombinant CB1 receptor expressed in CHO-K1 cells assessed as inhibition of forskolin-stimulated intracellular cAMP level; type: functional, cell-based
Outline: as §2, with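 “h.” for “h. Emission at 665 nm gave concentration-response curves and EC50; Emax is expressed as a percentage of the reference agonist maximum.”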

[6] = target: T1, Cannabinoid receptor 2; test: Agonist activity at human recombinant CB2 receptor expressed in CHO-K1 cells assessed as inhibition of forskolin-stimulated intracellular cAMP level; type: functional, cell-based
Outline: as §2, with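 “h.” for “h. Emission at 665 nm gave concentration-response curves and EC50; Emax is expressed as a percentage of the reference agonist maximum.”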

[7] = target: T1, Cannabinoid receptor 2; test: Agonist activity at human recombinant CB2 receptor expressed in CHO-K1 cells assessed as inhibition of forskolin-stimulated intracellular cAMP level relative to CP-55940; type: functional, cell-based; outline: as §2
[8] = target: T2, Cannabinoid receptor 1; test: Agonist activity at human recombinant CB1 receptor expressed in Sf9 cells by GTP-europium binding assay relative to CP-55940
Outline: as §1, with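 “µg/well). Incubation was 45 min at room temperature, then filtration and washing, with fluorescence read at 615 nm.” for “µg/well).”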

[9] = target: T4, Cannabinoid receptor 2 (Rattus norvegicus) (UniProt Q9QZN9); test: Agonist activity at rat recombinant CB2 receptor expressed in CHO-K1 cells assessed as inhibition of forskolin-stimulated intracellular cAMP level relative to CP-55940; type: functional, cell-based; outline: as §2
T4 sequence (whole entry): T3 sequence (Q9QZN9 whole entry)

[10] = target: T2, Cannabinoid receptor 1; test: Agonist activity at human recombinant CB1 receptor expressed in CHO-K1 cells assessed as inhibition of forskolin-stimulated intracellular cAMP level; type: functional, cell-based
Outline: as §2, with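 “h.” for “h. Emission at 665 nm gave concentration-response curves and EC50; Emax is expressed as a percentage of the reference agonist maximum.”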

[11] = target: Cannabinoid receptor 1 (Rattus norvegicus) (UniProt P20272); test: Agonist activity at rat recombinant CB1 receptor expressed in CHO-K1 cells assessed as inhibition of forskolin-stimulated intracellular cAMP level relative to CP-55940; type: functional, cell-based; outline: as §2
[12] = target: T2, Cannabinoid receptor 1; test: Agonist activity at human recombinant CB1 receptor expressed in CHO-K1 cells assessed as inhibition of forskolin-stimulated intracellular cAMP level relative to CP-55940; type: functional, cell-based; outline: as §2

Chain of Cannabinoid receptor 1 (Rattus norvegicus) (P20272 whole entry): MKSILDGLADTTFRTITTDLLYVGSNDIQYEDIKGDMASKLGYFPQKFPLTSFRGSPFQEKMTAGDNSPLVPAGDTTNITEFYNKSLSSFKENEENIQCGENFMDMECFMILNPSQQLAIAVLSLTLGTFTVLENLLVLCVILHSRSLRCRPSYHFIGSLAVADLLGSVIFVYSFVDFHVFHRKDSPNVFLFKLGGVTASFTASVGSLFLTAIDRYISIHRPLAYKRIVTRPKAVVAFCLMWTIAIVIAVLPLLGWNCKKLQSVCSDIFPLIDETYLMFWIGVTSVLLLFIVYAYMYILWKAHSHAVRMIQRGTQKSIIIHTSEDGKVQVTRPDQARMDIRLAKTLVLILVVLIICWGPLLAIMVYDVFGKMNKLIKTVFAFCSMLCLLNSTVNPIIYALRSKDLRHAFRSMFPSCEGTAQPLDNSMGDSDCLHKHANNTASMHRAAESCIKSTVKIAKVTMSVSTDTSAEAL
Chain of Cannabinoid receptor 1 (Rattus norvegicus, UniProt P20272) (P20272 whole entry): as above
T1 sequence (P34972 whole entry): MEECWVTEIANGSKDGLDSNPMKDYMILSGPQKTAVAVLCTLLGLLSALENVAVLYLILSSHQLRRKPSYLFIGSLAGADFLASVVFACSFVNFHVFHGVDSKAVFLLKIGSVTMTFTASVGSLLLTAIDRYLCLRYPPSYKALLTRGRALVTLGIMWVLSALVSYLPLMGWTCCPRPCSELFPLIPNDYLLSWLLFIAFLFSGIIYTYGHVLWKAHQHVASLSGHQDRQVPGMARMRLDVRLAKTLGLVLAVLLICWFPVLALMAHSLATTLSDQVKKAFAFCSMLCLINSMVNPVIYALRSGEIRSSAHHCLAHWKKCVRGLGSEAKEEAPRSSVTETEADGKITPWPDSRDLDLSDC
T2 sequence (P21554 whole entry): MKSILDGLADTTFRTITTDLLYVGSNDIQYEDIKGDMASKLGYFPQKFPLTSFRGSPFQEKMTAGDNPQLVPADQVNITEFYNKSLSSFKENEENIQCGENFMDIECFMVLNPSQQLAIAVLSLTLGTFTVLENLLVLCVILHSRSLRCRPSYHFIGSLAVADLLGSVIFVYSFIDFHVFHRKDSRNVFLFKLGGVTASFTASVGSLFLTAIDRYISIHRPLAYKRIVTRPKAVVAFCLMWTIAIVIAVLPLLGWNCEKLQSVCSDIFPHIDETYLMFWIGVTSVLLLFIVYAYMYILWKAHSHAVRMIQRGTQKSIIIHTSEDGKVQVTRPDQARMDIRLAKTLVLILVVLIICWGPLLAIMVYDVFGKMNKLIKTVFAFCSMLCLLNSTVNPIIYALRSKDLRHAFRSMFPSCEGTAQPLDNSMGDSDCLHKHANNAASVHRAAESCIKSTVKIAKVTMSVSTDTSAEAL

| Structure (SMILES) | pEC50 [1] | Emax [2] | pEC50 [3] | pEC50 [4] | pEC50 [5] | pEC50 [6] | Emax [7] | Emax [8] | Emax [9] | pEC50 [10] | Emax [11] | Emax [12] |
| --- | --- | --- | --- | --- | --- | --- | --- | --- | --- | --- | --- | --- |
| CCn1c2ccccc2c2cc(NC(=O)CCc3nc(-c4cccc(Cl)c4)no3)ccc21 | 6.39 | 87% | < 5.00 |  |  |  |  |  |  |  |  |  |
| N#Cc1cc(NCCCc2nc(-c3ccc(F)cc3Cl)no2)cnc1OCC(F)(F)F | 7.51 | 110% | 5.89 | 6.89 | < 6.00 | 6.44 | 87% | 24% | 85% | < 6.00 |  |  |
| CCn1c2ccccc2c2cc(NC(=O)CCc3nc(C4CCOCC4)no3)ccc21 | 7.38 | 94% | < 5.00 | 9.42 | 6.82 | 8.62 | 98% |  | 100% | < 6.00 | 110% | 23% |
| Fc1ccc(-c2noc(CCCNc3nc4ccc(Cl)cc4s3)n2)c(Cl)c1 | 6.77 | 100% | 5.48 | 6.54 | < 6.00 | 6.96 | 87% | 16% | 66% | < 6.00 | 45% | 25% |
| CCn1c2ccccc2c2cc(NC(=O)CCc3nc(-c4ccncc4C#N)no3)ccc21 | 8.42 | 110% | < 5.00 | 8.89 | < 6.00 | < 8.59 | 100% |  | 110% | < 6.00 |  |  |
| CCn1c2ccccc2c2cc(NC(=O)CCc3cc(-c4ccccc4F)[nH]n3)ccc21 | < 5.00 |  | < 5.00 |  |  |  |  |  |  |  |  |  |
| CC(C)(C)c1ncc(NC(=O)CCc2nc(-c3ccc(F)cc3Cl)no2)cn1 | 8.27 | 91% | < 5.00 | 8.89 | 6.24 | 8.54 | 97% |  | 99% | < 6.00 | 67% |  |
| CC(C)(C)c1ncc(OCCCc2nc(-c3ccc(F)cc3Cl)no2)cn1 | 8.31 | 110% | 6.21 | 7.80 | 6.27 | 7.62 | 91% | 99% | 100% | 5.82 | 86% | 63% |
| CCn1c2ccccc2c2cc(NC(=O)CCc3cc(-c4ccccc4F)n(C)n3)ccc21 | < 5.00 |  | < 5.00 |  |  |  |  |  |  |  |  |  |
| CCn1c2ccccc2c2cc(NC(=O)CCn3cc(-c4ccccc4F)nn3)ccc21 | 6.33 | 15% | < 5.00 |  |  |  |  |  |  |  |  |  |
| CCn1c2ccccc2c2cc(NC(=O)CCc3nc(-c4ccccc4Cl)no3)ccc21 | 8.22 | 100% | < 5.00 |  |  |  |  |  |  |  |  |  |
| CCn1c2ccccc2c2cc(NC(=O)CCc3nc(-c4ccccc4F)co3)ccc21 | 5.70 | 46% | < 5.00 |  |  |  |  |  |  |  |  |  |
| O=C(CCc1nc(-c2ccc(F)cc2Cl)no1)Nc1ccc(C(F)(F)F)cc1 | 7.12 | 120% | < 5.00 | 7.24 | < 6.00 | 7.42 | 94% |  | 90% | < 6.00 |  |  |
| CCn1c2ccccc2c2cc(NC(=O)CCn3nnc(-c4ccccc4F)n3)ccc21 | 6.70 | 93% | < 5.00 | 7.01 | < 6.00 | 6.16 | 88% |  | 90% | < 6.00 |  |  |
